# MEKK2 WT-MEK5 – modulators of MEK5 binding to wildtype MEKK2, primary screen, biochemical, multiplex bead flow cytometry, Alexa488-MEK5. Mitogen-activated protein kinase kinase kinase 2 (Homo sapiens), Q9Y2U5. Alexa488-MEK5 binding to MEKK2 WT; actives lie on both sides. binding response (% of control), % at 10 µM. actives 1.1% (n = 290,000). AID 1531, 2009; in the data active = binding response below about 67% or above about 130%
# MEKK3 PB1 HTS – modulators of MEKK3-MEK5 PB1 binding, primary screen, biochemical, wildtype MEKK3, multiplex bead flow cytometry, Alexa488-MEK5. AID 1529, 2009. actives 1.4% (n = 290,000). Mitogen-activated protein kinase kinase kinase 3 (Homo sapiens), Q99759. bead-based flow cytometry, Alexa488-MEK5 binding to MEKK3; actives lie on both sides; 0 = blocked by unlabeled MEK5, 100 = vehicle. binding response (% of control), % at 10 µM;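 active = binding response more than 3 SD above or below the average of its plate-row segment, actives on both sides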;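 note: Alexa488 bead fluorescence after subtracting the streptavidin-only scavenger bead signal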
# T cruzi inh – inhibitors of intracellular T. cruzi growth, primary screen, luminescence, NIH3T3 host cells. T. cruzi beta-gal in NIH3T3, 90 h. inhibition, % (concentration not given with the values). actives 1.4% (n = 300,000). AID 1885, 2009;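 active = mean inhibition across valid replicates above about 55%, limit read from the data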;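 note: signal also drops with host cell toxicity which is not excluded here; 0% = plate median of DMSO wells and 100% = zero luminescence signal; higher percent means less beta-gal luminescence so fewer parasites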
#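 Test system: β-gal T. cruzi (Tulahuen C4) inside NIH/3T3 cells / Quantity: 5,000 cells/well / Measured by: luminescence from GalScreen with 0.05% NP40, read after 60 min / Medium: DMEM plus 2% FBS / Measure: parasite load inhibition, % / Reagent: Tulahuen C4 trypomastigotes, 5000/well / Schedule: co-culture of at least 90 h after 3 h attachment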
# MEKK2mut PB1 HTS – MEK5 binding signal on mutant MEKK2 PB1, primary screen, biochemical, multiplex bead flow cytometry, Alexa488-MEK5; Alexa488-MEK5 binding to MEKK2 mutant; percent response, % at 10 µM; actives 0.35% (n = 290,000); AID 1530, 2009; in the data active = percent response above about 24%, passing the limit was not always enough
# FID counter – compounds displacing fluorescent DNA intercalator, primary screen, artefact control for HCV NS3 helicase inhibitor project, biochemical, FID fluorescence. DNA fluorescent intercalator displacement. AID 1845, 2009. actives 0.17% (n = 290,000). inhibition, % at 7.9 µM; in the data active = inhibition above about 37%;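 note: 0% = vehicle and 100% = reference compound; higher means more ethidium bromide displaced from hairpin DNA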
# NS3 helicase inh – inhibitors of HCV NS3 helicase, primary screen, biochemical, Cy5 molecular beacon fluorescence; Hepatitis C virus NS3 helicase; NS3 helicase DNA unwinding; inhibition, % at 10.9 µM; actives 0.56% (n = 290,000); AID 1800, 2009;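 active = inhibition above the mean of all tested compounds plus 3 SD, set per campaign, cut at about 35% in these data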;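 note: 0% = DMSO wells and 100% = thioflavine S control wells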
#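 System: NS3 helicase fragment of HCV / Schedule: 1 h at 25 °C / Control set: DMSO alone as 0% and 110 µM thioflavine S as 100% / Reagent: Cy5/quencher beacon DNA duplex and ATP to start / Technique: Cy5 fluorescence / Replication: singlicate / Evaluation: % inhibition of end-to-start signal ratio versus controls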
# Starred values were filed as active, the others as inactive; x = not tested or not shown; [ ] = another dose, or the depositor's remark. Most compounds without a hit are left out; they make up all but 4.1% or so of the library.
SMILES,MEKK2 WT-MEK5,MEKK3 PB1 HTS,T cruzi inh,MEKK2mut PB1 HTS,FID counter,NS3 helicase inh
CCOC(=O)Cc1csc(NC(=O)CSc2nnc3ccccn23)n1,95,100,-1,-2,-9,15
CC(=O)CSc1nnc(-c2ccco2)n1-c1ccccc1,97,98,-16,-3,-6,0
CCCOP(=O)(c1ccc(N(C)C)cc1)C(Nc1ccccc1)c1ccc(C)cc1 (configuration not stated),102,102,x,5,-25,-1
O=C(N/N=C/c1ccc(-c2ccccc2Cl)o1)c1ccccc1,105,105,75*,5,-15,10
COc1ccccc1CN1CC(C(=O)N2CCC(C(=O)c3ccccc3)CC2)CCC1=O (configuration not stated),95,96,6,4,-60,32
CC(C)(C)NC(=O)C(c1c[nH]c2ccccc12)N(C(=O)Cn1nnc(-c2ccc(Cl)cc2)n1)c1ccccc1F (configuration not stated),107,102,55*,-2,-10,7
COc1ccc(OCc2cccc(C(=O)Nc3ccc(CN4CCCCC4)cc3)c2)cc1,112,100,31,0,24,-52
O=[N+]([O-])c1cc(CN2CCN(c3cccc(C(F)(F)F)c3)CC2)c2cccnc2c1O,88,98,76*,-2,-6,17
CC1CCCCN1S(=O)(=O)c1ccc(C(=O)Nc2ccccc2-c2nc3ccccc3[nH]2)cc1 (configuration not stated),98,101,50,0,-1,-4
COc1cc2c(cc1OC)C(c1ccc(Br)cc1)NCC2 (configuration not stated),x,x,57*,x,x,x
COC(=O)c1ccc(NC(=S)N(Cc2cccnc2)Cc2ccco2)cc1,106,105,73*,7,-14,0
Cc1[nH]n2c(=O)c3c(nc2c1-c1ccc(F)cc1)CCCC3,97,110,74*,-9,1,-10
CCOC(=O)c1cnc(-n2nc(C)cc2C)nc1NCc1ccc2c(c1)OCO2,102,111,70*,2,-5,2
CCc1nnc(NC(=O)CSc2nc(C)cs2)s1,97,102,-10,2,-12,-2
COc1cc(OC)c2ccc(=O)oc2c1C(CCN1CCCC(C)C1)c1ccc(N(C)C)cc1 (configuration not stated),104,96,28,2,x,x
COCC1CCN(Cc2cn[nH]c2-c2cc3ccccc3o2)C1 (configuration not stated),107,88,69*,-5,9,-28
O=C(NCc1cccnc1)c1ccc(-c2cccc(Cl)c2Cl)o1,84,96,58*,-10,-15,-5
CC1=CC(C)C(C(=O)O)C(C(=O)N2CCN(C)CC2)C1 (configuration not stated),105,111,-10,0,-7,-1
COC(=O)C1(c2ccccc2)NC(c2ccc(O)cc2)C2C(=O)N(c3ccc4c(c3)OCO4)C(=O)C21 (configuration not stated),88,94,6,-15,-24,-7
Cc1ccc(C(=O)N(C)c2ccc(OCC(=O)N3c4ccc(C)cc4C4CN(C)CCC43)cc2)cc1 (configuration not stated),128,111,68*,9,10,-31
Cc1[nH][nH]c(=O)c1C(c1cc2c(cc1Br)OCO2)c1c(C)[nH][nH]c1=O,23*,103,-6,36,-7,6
CCOC(=O)c1cc(-c2ccc(OC)cc2OC)nn1-c1ccc(C(=O)O)cc1,82,95,-1,-7,-37,13
CC1CC(C)CN(C(=O)c2nn(C)c3c2CS(=O)(=O)c2ccccc2-3)C1 (configuration not stated),96,99,3,-1,-24,2
O=C(N/N=C/c1ccc(-c2cccc(C(F)(F)F)c2)o1)c1cccc(F)c1,116,106,69*,13,-7,-7
NC(=O)c1nsc(C(=O)N(c2cccc(F)c2)C(C(=O)NC2CCCC2)c2ccco2)c1N (configuration not stated),0.0*[inhibitor],1.0*[inhibitor],-8,-37,-17,12

# High-throughput results from PubChem BioAssay.
